Experiments:
MDA-MB-468 = assay: Antiproliferative activity against human MDA-MB-468 cells after 3 days by sulforhodamine B assay; assay type: functional; settings: MDA-MB-468, 72 h
Summary of the method: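 Tested in the NCI 60 cell line panel. GI50 is the concentration giving 50% inhibition of cell growth, and values are the mean of two series of tests.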

T47D = assay: Antiproliferative activity against human T47D cells after 3 days by sulforhodamine B assay; assay type: functional; settings: 72 h
TK-10 = assay: Antiproliferative activity against human TK10 cells after 3 days by sulforhodamine B assay; assay type: functional; settings: TK-10, 72 h
[1] = target: Mitogen-activated protein kinase 14 (Homo sapiens) (UniProt Q16539); assay: Inhibition of human SAPK2alpha assessed as residual activity at 1 uM relative to control
[2] = target: Ribosomal protein S6 kinase alpha-3 (Homo sapiens) (UniProt P51812); assay: Inhibition of human Rsk2 assessed as residual activity at 1 uM relative to control
Ribosomal protein S6 kinase alpha-3 (Homo sapiens), sequence (P51812 whole entry): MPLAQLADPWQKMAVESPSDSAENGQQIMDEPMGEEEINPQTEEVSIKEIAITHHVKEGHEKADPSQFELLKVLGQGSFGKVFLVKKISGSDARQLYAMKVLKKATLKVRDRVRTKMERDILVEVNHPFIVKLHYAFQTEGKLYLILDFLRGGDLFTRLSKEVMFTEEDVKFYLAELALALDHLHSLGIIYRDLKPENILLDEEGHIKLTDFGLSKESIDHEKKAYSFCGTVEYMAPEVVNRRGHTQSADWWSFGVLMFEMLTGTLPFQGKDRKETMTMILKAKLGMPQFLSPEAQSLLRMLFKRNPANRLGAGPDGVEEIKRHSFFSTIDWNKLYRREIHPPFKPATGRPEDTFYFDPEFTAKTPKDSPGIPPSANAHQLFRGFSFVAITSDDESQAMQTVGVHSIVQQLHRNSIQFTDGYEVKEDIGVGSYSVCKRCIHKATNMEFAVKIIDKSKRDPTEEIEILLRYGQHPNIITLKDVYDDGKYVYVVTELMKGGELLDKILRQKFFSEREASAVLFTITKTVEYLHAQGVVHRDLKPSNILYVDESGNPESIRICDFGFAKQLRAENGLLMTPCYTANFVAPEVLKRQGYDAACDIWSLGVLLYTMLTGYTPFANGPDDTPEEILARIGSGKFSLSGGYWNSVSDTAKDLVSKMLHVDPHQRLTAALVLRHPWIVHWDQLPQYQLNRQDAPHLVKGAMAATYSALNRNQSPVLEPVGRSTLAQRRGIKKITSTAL

[3] = target: Macrophage-stimulating protein receptor (Homo sapiens) (UniProt Q04912); assay: Inhibition of human Ron assessed as residual activity at 1 uM relative to control
Macrophage-stimulating protein receptor (Homo sapiens), sequence (Q04912 25-304 limits assumed): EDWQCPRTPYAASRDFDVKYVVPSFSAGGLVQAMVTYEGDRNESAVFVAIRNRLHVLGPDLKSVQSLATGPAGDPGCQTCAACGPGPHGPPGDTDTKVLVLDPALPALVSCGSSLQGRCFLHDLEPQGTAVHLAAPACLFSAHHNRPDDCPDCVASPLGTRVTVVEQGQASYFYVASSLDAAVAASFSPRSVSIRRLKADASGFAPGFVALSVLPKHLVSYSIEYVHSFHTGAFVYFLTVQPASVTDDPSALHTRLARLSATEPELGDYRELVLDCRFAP
Macrophage-stimulating protein receptor (Homo sapiens), sequence (Q04912 310-1400 limits assumed): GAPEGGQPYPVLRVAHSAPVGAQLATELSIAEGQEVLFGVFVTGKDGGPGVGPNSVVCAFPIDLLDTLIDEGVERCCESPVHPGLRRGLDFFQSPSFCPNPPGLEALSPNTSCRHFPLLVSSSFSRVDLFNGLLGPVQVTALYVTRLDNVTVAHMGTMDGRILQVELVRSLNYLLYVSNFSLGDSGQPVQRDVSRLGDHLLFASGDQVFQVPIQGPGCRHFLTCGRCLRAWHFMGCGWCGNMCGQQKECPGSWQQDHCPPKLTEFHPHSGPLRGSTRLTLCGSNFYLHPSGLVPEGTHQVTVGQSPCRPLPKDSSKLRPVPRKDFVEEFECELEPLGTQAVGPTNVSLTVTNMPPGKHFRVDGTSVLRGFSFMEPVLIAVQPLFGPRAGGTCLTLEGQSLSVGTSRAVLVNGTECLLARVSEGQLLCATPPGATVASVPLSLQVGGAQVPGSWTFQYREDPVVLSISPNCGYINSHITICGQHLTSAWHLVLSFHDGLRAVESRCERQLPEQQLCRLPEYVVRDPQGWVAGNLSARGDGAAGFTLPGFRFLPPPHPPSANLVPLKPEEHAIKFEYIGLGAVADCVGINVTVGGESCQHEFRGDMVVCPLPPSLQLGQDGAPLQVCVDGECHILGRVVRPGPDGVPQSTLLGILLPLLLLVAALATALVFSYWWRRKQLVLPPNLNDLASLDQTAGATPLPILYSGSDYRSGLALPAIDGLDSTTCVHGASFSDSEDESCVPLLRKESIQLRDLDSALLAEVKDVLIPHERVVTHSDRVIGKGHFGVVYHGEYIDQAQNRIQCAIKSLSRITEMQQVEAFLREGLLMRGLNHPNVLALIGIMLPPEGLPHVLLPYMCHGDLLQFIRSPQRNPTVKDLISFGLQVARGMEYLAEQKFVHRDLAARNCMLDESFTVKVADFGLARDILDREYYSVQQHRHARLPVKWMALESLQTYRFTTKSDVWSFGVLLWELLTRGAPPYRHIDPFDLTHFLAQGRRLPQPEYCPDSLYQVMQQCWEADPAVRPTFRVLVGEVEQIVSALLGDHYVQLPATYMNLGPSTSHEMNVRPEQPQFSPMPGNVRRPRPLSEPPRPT

[4] = target: MAP kinase-activated protein kinase 5 (Homo sapiens) (UniProt Q8IW41); assay: Inhibition of human PRAK assessed as residual activity at 1 uM relative to control
[5] = target: Protein kinase C theta type (Homo sapiens) (UniProt Q04759); assay: Inhibition of human PKCtheta assessed as residual activity at 1 uM relative to control
MCF7 = assay: Cell cycle arrest in human MCF7 cells assessed as accumulation at G1 phase at 0.25 uM after 24 hrs using propidium iodide staining by FACS analysis (reference value: 57.74%); assay type: functional
[6] = target: Protein kinase C gamma type (Homo sapiens) (UniProt P05129); assay: Inhibition of human PKCgamma assessed as residual activity at 1 uM relative to control
Homo sapiens = organism: Homo sapiens; assay: Inhibition of human PKA assessed as residual activity at 1 uM relative to control
[7] = target: PAS domain-containing serine/threonine-protein kinase (Homo sapiens) (UniProt Q96RG2); assay: Inhibition of human PASK assessed as residual activity at 1 uM relative to control
[8] = target: Serine/threonine-protein kinase PAK 2 (Homo sapiens) (UniProt Q13177); assay: Inhibition of human PAK2 assessed as residual activity at 1 uM relative to control
[9] = target: T1, Muscle, skeletal receptor tyrosine-protein kinase (Homo sapiens) (UniProt O15146); assay: Inhibition of human MuSK assessed as residual activity at 1 uM relative to control
T1 sequence (whole entry): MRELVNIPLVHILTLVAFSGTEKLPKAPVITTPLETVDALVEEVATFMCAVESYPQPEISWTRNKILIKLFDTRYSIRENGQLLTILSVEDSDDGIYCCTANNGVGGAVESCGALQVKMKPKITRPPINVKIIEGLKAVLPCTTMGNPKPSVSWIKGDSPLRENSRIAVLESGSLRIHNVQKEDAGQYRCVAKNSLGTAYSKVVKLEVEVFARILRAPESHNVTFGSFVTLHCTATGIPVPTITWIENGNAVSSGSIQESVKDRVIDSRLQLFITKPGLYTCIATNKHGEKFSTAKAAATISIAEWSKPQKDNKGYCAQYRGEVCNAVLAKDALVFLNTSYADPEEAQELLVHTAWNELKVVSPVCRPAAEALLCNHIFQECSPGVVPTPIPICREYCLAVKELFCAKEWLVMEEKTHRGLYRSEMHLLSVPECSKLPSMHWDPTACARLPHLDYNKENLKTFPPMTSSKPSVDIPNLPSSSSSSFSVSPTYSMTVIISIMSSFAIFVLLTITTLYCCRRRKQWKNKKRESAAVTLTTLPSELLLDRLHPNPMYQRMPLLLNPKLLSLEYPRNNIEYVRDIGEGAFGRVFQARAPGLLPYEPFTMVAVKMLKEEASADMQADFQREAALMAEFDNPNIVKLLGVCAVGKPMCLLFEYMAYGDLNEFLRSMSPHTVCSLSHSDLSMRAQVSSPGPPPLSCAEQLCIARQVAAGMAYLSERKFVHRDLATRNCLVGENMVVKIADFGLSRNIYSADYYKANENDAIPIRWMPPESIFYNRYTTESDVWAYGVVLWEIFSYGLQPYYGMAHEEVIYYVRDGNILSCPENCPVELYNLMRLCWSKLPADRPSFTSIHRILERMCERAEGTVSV

[10] = target: Dual specificity mitogen-activated protein kinase kinase 1 (Homo sapiens) (UniProt Q02750); assay: Inhibition of human MEK1 assessed as residual activity at 1 uM relative to control
[11] = target: Tyrosine-protein kinase Lyn (Homo sapiens) (UniProt P07948); assay: Inhibition of human Lyn assessed as residual activity at 1 uM relative to control
Tyrosine-protein kinase Lyn (Homo sapiens), sequence (P07948 2-512 limits assumed): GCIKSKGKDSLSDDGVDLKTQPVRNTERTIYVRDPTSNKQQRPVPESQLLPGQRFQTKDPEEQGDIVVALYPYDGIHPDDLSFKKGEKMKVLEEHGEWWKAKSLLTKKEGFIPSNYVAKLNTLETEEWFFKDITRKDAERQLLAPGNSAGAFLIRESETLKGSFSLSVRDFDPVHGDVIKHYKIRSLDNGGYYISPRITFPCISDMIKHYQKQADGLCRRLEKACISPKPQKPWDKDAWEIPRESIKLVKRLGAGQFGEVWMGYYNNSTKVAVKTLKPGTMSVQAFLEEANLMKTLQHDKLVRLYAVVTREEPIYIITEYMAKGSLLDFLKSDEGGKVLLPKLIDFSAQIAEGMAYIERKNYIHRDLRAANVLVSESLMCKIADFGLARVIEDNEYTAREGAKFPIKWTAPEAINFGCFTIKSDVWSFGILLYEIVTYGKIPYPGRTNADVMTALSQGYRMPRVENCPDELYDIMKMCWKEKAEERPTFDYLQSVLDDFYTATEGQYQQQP

[12] = target: Tyrosine-protein kinase ITK/TSK (Homo sapiens) (UniProt Q08881); assay: Inhibition of human Itk assessed as residual activity at 1 uM relative to control
[13] = target: Insulin receptor-related protein (Homo sapiens) (UniProt P14616); assay: Inhibition of human IRR assessed as residual activity at 1 uM relative to control
[14] = target: Homeodomain-interacting protein kinase 2 (Homo sapiens) (UniProt Q9H2X6); assay: Inhibition of human HIPK2 assessed as residual activity at 1 uM relative to control
Homeodomain-interacting protein kinase 2 (Homo sapiens), sequence (Q9H2X6 whole entry, looked up): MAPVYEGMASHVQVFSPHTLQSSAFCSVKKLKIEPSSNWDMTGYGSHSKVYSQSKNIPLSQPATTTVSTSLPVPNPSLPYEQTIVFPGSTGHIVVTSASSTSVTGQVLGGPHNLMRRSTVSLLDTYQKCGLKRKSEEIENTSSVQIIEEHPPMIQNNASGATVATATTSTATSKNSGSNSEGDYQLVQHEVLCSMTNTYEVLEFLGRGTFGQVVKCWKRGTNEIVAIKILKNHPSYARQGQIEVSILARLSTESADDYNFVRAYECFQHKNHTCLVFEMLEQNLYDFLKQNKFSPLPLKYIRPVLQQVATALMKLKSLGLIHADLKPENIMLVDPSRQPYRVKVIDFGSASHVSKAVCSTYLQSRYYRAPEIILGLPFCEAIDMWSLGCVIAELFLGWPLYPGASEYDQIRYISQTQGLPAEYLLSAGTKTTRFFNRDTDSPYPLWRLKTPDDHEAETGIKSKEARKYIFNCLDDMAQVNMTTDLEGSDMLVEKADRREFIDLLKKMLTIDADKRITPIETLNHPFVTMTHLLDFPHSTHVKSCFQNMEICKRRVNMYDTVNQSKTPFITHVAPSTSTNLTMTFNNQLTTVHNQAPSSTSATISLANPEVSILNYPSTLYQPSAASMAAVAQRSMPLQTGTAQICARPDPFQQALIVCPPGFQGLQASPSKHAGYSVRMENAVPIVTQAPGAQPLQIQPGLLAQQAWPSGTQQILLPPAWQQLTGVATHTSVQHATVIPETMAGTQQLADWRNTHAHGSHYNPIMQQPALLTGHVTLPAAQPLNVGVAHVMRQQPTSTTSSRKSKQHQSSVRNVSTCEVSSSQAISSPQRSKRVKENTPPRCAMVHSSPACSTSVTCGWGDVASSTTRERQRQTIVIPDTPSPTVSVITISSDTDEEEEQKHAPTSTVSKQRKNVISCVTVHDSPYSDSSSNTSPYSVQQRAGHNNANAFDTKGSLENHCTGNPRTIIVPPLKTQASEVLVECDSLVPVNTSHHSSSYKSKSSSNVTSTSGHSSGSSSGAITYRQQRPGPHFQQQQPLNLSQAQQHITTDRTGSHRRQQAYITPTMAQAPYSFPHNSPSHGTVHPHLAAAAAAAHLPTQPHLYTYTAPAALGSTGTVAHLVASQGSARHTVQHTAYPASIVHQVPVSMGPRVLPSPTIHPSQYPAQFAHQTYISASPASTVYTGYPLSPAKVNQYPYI

[15] = target: Mitogen-activated protein kinase kinase kinase kinase 2 (Homo sapiens) (UniProt Q12851); assay: Inhibition of human GCK assessed as residual activity at 1 uM relative to control
[16] = target: Tyrosine-protein kinase Fyn (Homo sapiens) (UniProt P06241); assay: Inhibition of human Fyn assessed as residual activity at 1 uM relative to control
Tyrosine-protein kinase Fyn (Homo sapiens), sequence (P06241 2-537 limits assumed): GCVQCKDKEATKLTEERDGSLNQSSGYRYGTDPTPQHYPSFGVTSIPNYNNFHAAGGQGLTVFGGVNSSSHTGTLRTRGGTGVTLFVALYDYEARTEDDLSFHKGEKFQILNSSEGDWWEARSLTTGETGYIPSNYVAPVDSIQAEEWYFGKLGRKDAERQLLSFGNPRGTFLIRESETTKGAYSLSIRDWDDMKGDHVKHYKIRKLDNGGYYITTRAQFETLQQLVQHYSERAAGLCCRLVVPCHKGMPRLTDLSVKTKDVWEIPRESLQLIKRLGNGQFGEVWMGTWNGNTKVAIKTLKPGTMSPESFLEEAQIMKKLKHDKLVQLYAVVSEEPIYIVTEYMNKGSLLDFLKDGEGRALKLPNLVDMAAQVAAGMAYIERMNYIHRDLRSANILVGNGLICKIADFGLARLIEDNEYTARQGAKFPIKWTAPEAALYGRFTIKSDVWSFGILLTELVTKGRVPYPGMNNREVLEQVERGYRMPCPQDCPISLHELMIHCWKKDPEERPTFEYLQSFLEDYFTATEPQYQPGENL

[17] = target: Ephrin type-A receptor 4 (Homo sapiens) (UniProt P54764); assay: Inhibition of human EphA4 assessed as residual activity at 1 uM relative to control
[18] = target: Casein kinase I isoform gamma-2 (Homo sapiens) (UniProt P78368); assay: Inhibition of human CK1gamma2 assessed as residual activity at 1 uM relative to control
Casein kinase I isoform gamma-2 (Homo sapiens), sequence (P78368 whole entry, looked up, canonical isoform): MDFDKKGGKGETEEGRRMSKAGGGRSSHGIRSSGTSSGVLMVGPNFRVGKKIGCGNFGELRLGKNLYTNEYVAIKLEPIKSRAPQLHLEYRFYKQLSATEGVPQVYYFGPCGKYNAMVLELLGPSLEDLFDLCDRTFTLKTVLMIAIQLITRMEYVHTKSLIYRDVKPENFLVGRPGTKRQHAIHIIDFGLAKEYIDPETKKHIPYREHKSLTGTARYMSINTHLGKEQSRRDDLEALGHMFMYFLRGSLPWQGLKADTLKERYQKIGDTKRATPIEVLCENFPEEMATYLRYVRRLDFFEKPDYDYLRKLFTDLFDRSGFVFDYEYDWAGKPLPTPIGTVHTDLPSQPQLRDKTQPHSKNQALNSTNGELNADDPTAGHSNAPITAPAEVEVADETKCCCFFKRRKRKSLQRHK

[19] = target: Cyclin-dependent kinase 5/CDK5 activator 1 (Homo sapiens) (UniProt Q00535+Q15078); assay: Inhibition of human CDK5/p35 assessed as residual activity at 1 uM relative to control; assay type: protein-complex assay
[20] = target: Cyclin-dependent kinase 2/cyclin E1 (Homo sapiens) (UniProt P24864+P24941); assay: Inhibition of human CDK2/cyclinE assessed as residual activity at 1 uM relative to control; assay type: protein-complex assay
[21] = target: Proto-oncogene tyrosine-protein kinase receptor Ret (Homo sapiens) (UniProt P07949); assay: Inhibition of RET (unknown origin) assessed as residual activity at 10 uM relative to control
[22] = target: Aurora kinase C (Homo sapiens) (UniProt Q9UQB9); assay: Inhibition of Aurora-C (unknown origin) assessed as residual activity at 10 uM relative to control
[23] = target: Tyrosine-protein kinase JAK2 (Homo sapiens) (UniProt O60674); assay: Inhibition of JAK2 (unknown origin) assessed as residual activity at 1 uM relative to control

SMILES: O=C1Nc2ncccc2/C1=C1/Nc2ncccc2C1=O
- GI50 (MDA-MB-468): 1140 nM
- GI50 (T47D): 1770 nM
- GI50 (TK-10): 2270 nM
- Activity [1]: 111%
- Activity [2]: 94%
- Activity [3]: 101%
- Activity [4]: 105%
- Activity [5]: 116%
- Activity (MCF7): 58.28%
- Activity [6]: 114%
- Activity (Homo sapiens): 91%
- Activity [7]: 132%
- Activity [8]: 124%
- Activity [9]: 134%
- Activity [10]: 96%
- Activity [11]: 123%
- Activity [12]: 106%
- Activity [13]: 80%
- Activity [14]: 115%
- Activity [15]: 102%
- Activity [16]: 124%
- Activity [17]: 78%
- Activity [18]: 114%
- Activity [19]: 96%
- Activity [20]: 79%
- Activity [21]: 97%
- Activity [22]: 76%
- Activity [23]: 103%
